Laboratory results reported in ChEMBL document CHEMBL4840303, “Design, synthesis, biological evaluation and pharmacophore model analysis of novel tetrahydropyrrolo[3,4-c]pyrazol derivatives as potential TRKs inhibitors” (Eur J Med Chem, 2021).

Experiments:
[1] = Stability in human liver microsomes assessed as compound remaining at 100 uM measured after 60 mins by LC-MS/MS analysis; assay type: ADME, Microsome; details: 1 h
Summary of the method: (§1)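 Human liver microsomes diluted to 0.59 mg/mL working solution in 100 mM potassium phosphate, prewarmed 10 min at 37 °C; compound added from a 100 µM working solution. NADPH (in 10 mM MgCl2) added to one plate, buffer instead in no-cofactor control. Incubated at 37 °C, quenched at 5, 15, 30, 45, 60 min, centrifuged, analysed by LC-MS/MS.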

[2] = Clearance in human liver assessed as half life at 100 uM measured after 60 mins by LC-MS/MS analysis; assay type: ADME, Microsome; details: microsomes, 1 h
Summary of the method: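 Pooled human liver microsomes were diluted to 0.59 mg/mL (working solution) in 100 mM potassium phosphate buffer and pre-warmed at 37 °C. Compound was added from a 100 µM working solution, with NADPH cofactor prepared in 10 mM MgCl2. Incubation ran at 37 °C for 60 min. Aliquots were quenched at 5, 15, 30, 45 and 60 min. A control without NADPH was run in buffer. Samples were analysed by LC-MS/MS.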

KM12 [3] = assay: Cell cycle arrest in human KM12 cells assessed as accumulation of cells at G2 phase at 1000 nM measured after 48 hrs by AnnexinV-FITC/PI staining based flowcytometry method relative to control; assay type: functional
KM12 [4] = assay: Induction of apoptosis in human KM12 cells assessed as viable cells at 1000 nM measured after 48 hrs by AnnexinV-FITC/PI staining based flowcytometry assay relative to control; assay type: functional; details: read-out: Activity
Summary of the method: (§2)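 10^5 cells in Annexin V binding buffer stained with FITC-Annexin V and PI for 10 min at room temperature in the dark, diluted with PBS and analysed by flow cytometry (FITC 494/518 nm, PI 535/617 nm).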

[5] = AUC (last) in Sprague dawley rat at 3 mg/kg, po; assay type: ADME, organism-based; parameters: time 0 - last, route oral, dose 3 mg/kg; details: in vivo
Summary of the method: (§3)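 Blood was collected into heparin tubes at specified time points and centrifuged at once (4 °C, 4000 rpm, 20 min). Plasma levels were quantified by LC-MS/MS. Parameters came from noncompartmental analysis.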

[6] = Tmax in Sprague dawley rat at 3 mg/kg, po; assay type: ADME, organism-based; details: in vivo
Summary of the method: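 Male/female status not given; SD rats (n = 3 per group) dosed orally at 3 mg/kg as a single dose. Blood taken into heparin tubes at set time points and centrifuged at 4 °C. Plasma levels quantified by LC-MS/MS; noncompartmental parameters fitted.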

[7] = Stability in human liver microsomes assessed as half life at 100 uM measured after 60 mins by LC-MS/MS analysis; assay type: ADME, Microsome; details: 1 h; summary of the method: as §1
KM12 [8] = assay: Cell cycle arrest in human KM12 cells assessed as accumulation of cells at greater G1 phase at 125 nM measured after 48 hrs by AnnexinV-FITC/PI staining based flowcytometry method relative to control; assay type: functional
KM12 [9] = assay: Cell cycle arrest in human KM12 cells assessed as accumulation of cells at greater G1 phase at 250 nM measured after 48 hrs by AnnexinV-FITC/PI staining based flowcytometry method relative to control; assay type: functional
[10] = AUC (last) in Sprague dawley rat at 1 mg/kg, iv; assay type: ADME, organism-based; parameters: time 0 - last, route intravenous, dose 1 mg/kg; details: in vivo; summary of the method: as §3
KM12 [11] = assay: Cell cycle arrest in human KM12 cells assessed as accumulation of cells at G1 phase at 1000 nM measured after 48 hrs by AnnexinV-FITC/PI staining based flowcytometry method relative to control; assay type: functional
[12] = MRT in Sprague dawley rat at 3 mg/kg, po; assay type: ADME, organism-based; details: in vivo
Summary of the method: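 Male-unspecified SD rats, n = 3 per group, single i.v. dose 1 mg/kg or oral 3 mg/kg. Blood drawn into heparin tubes at set times, centrifuged at 4 °C, plasma quantified by LC-MS/MS; noncompartmental parameters fitted.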

KM12 [13] = assay: Induction of apoptosis in human KM12 cells assessed as late apoptotic cells at 125 nM measured after 48 hrs by AnnexinV-FITC/PI staining based flowcytometry assay relative to control; assay type: functional
Summary of the method: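 They were detached with trypsin, washed twice in PBS, and 10^5 cells were suspended in Annexin V binding buffer. Cells were stained with FITC-Annexin V and PI for 10 min at room temperature in the dark, diluted with PBS and analysed by flow cytometry.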

[14] = Stability in human plasma assessed as half life incubated for 0 mins by LC-MS/MS analysis; assay type: ADME, cell-free
Summary of the method: (§4)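 Pooled frozen human plasma thawed at 37 °C, centrifuged to remove clots, pH adjusted to 7.4 if required. Spiked to 2 µM final (from 100 µM dosing solution), in duplicate, incubated at 37 °C in a water bath. Sampled at 0, 10, 30, 60 and 120 min, quenched with acetonitrile stop solution containing internal standards, centrifuged, and supernatant analysed by LC-MS/MS for percent remaining.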

[15] = target: Hepatocyte growth factor receptor (Homo sapiens) (UniProt P08581); assay: Inhibition of recombinant His-tagged human MET expressed in baculovirus expression system at 1 uM measured by select screen assay relative to control
Summary of the method: (§5)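 Single-concentration profiling at 1.0 µM in a 28-kinase SelectScreen panel; percent inhibition reported.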

KM12 [16] = assay: Induction of apoptosis in human KM12 cells assessed as necrotic cells at 62.5 nM measured after 48 hrs by AnnexinV-FITC/PI staining based flowcytometry assay relative to control; assay type: functional; summary of the method: as §2
KM12 [17] = assay: Cell cycle arrest in human KM12 cells assessed as accumulation of cells at S phase at 250 nM measured after 48 hrs by AnnexinV-FITC/PI staining based flowcytometry method relative to control; assay type: functional
[18] = Stability in human liver microsomes assessed as compound remaining in presence of NADPH at 100 uM measured after 60 mins by LC-MS/MS analysis; assay type: ADME, Microsome; details: read-out: Stability; summary of the method: as §1
[19] = Volume of distribution at steady state in Sprague dawley rat at 1 mg/kg, iv; assay type: ADME, organism-based; details: in vivo, read-out: Vdss
Summary of the method: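 Single intravenous dose of 1 mg/kg to SD rats (n = 3 per group). Blood collected into heparinised tubes at specified times, centrifuged at 4 °C, and quantified by LC-MS/MS. Steady-state volume of distribution obtained by noncompartmental analysis.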

[20] = Stability in human plasma assessed as compound remaining incubated for 0 mins by LC-MS/MS analysis; assay type: ADME, cell-free; details: read-out: Stability; summary of the method: as §4
CYP2D6 = CYP2D6 (Homo sapiens, UniProt P10635); assay: Inhibition of CYP2D6 in human liver microsomes at 10 uM preincubated for 10 mins followed by addition of NADPH and measured after 15 mins by LC-MS/MS analysis; assay type: ADME; details: time 25 min
Summary of the method: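 Pooled human liver microsomes (0.253 mg/mL) with test compound at 10 µM and probe substrates: phenacetin (CYP1A2), diclofenac (CYP2C9), S-mephenytoin (CYP2C19), dextromethorphan (CYP2D6), midazolam (CYP3A4). 10 min preincubation at 37 °C, NADPH-regenerating system added, 15 min at 37 °C. Stopped with cold acetonitrile containing tolbutamide/labetalol internal standards, centrifuged, supernatant read by LC-MS/MS; % inhibition.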

[21] = target: Mitogen-activated protein kinase 3 (Homo sapiens) (UniProt P27361); assay: Inhibition of recombinant GST-tagged full length human ERK1 expressed in Escherichia coli expression system at 1 uM measured by select screen assay relative to control; summary of the method: as §5
KM12 [22] = assay: Induction of apoptosis in human KM12 cells assessed as necrotic cells at 500 nM measured after 48 hrs by AnnexinV-FITC/PI staining based flowcytometry assay relative to control; assay type: functional; summary of the method: as §2

Chain of Hepatocyte growth factor receptor (Homo sapiens) (P08581 whole entry): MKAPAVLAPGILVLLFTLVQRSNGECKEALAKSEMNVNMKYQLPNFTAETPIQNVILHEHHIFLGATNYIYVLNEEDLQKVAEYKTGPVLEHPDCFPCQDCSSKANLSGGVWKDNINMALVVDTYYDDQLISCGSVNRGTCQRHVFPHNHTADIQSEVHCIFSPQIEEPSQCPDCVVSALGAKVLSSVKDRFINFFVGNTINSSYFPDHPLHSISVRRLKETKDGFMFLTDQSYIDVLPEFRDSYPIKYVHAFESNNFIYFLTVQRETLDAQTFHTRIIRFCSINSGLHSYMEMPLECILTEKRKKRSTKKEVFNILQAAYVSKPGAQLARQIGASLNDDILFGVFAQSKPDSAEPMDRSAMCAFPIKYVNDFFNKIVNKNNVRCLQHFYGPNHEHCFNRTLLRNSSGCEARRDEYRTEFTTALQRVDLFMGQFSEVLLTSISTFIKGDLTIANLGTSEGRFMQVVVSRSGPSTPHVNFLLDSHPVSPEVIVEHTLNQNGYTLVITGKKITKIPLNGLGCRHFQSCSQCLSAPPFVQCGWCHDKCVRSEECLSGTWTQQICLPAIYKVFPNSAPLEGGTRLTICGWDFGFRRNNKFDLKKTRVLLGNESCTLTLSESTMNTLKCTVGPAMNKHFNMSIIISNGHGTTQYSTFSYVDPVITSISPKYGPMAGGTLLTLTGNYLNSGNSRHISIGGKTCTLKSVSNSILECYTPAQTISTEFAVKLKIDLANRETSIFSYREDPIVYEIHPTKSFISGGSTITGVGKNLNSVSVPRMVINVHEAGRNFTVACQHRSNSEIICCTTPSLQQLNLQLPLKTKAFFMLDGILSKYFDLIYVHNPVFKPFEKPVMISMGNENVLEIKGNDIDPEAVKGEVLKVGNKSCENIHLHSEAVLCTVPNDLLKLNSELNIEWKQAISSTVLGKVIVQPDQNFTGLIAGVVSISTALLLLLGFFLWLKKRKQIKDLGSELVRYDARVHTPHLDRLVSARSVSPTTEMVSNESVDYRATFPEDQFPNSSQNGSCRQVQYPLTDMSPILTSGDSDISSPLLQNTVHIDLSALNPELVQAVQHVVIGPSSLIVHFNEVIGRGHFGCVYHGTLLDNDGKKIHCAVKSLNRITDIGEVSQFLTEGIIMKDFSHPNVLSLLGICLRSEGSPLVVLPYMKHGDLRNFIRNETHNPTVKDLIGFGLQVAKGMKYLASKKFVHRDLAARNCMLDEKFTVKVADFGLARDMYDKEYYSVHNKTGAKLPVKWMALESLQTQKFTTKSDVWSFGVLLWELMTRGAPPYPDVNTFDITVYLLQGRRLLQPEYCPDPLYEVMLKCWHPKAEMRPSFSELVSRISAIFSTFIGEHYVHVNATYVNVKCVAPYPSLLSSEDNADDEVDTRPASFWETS
Chain of Mitogen-activated protein kinase 3 (Homo sapiens) (P27361 whole entry): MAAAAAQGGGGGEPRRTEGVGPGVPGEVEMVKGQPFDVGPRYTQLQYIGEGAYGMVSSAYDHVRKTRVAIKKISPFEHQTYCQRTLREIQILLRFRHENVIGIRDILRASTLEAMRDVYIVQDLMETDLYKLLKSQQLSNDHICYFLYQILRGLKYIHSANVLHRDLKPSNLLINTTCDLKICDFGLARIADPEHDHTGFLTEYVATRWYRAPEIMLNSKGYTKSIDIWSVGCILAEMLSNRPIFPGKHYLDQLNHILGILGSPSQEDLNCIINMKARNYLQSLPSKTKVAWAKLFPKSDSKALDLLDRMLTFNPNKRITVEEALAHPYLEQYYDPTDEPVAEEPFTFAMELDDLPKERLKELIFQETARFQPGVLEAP
Chain of CYP2D6 (P10635 whole entry): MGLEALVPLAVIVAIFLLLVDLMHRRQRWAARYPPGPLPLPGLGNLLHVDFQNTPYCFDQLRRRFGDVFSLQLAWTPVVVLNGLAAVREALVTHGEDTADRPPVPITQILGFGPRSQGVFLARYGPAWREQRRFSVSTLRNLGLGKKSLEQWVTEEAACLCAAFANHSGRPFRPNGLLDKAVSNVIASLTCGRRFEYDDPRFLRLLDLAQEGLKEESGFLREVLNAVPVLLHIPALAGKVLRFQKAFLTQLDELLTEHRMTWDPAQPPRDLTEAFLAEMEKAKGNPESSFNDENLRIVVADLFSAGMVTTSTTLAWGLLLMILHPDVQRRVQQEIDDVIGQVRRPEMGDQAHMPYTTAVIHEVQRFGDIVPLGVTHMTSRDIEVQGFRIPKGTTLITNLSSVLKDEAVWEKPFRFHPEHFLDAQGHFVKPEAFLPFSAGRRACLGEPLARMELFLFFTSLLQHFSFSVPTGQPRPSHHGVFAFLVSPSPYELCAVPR

- Stability [1]: 90.9%
- CLH [2]: 42.1 µL/min/mg
- AUC(0-t) [5]: 2700 ng·h/mL
- Tmax [6]: 1.67 h
- t1/2 [7]: 0.493 h
- AUC(0-t) [10]: 2030 ng·h/mL
- MRT [12]: 3.49 h
- half-life [14]: > 4.82 h
- inhibition [15]: 6%
- remaining at 1 h, 100 µM [18]: 22.4%
- Vd [19]: 0.892 L/kg
- remaining at 0 h [20]: 100%
- inhibition at 0.25 h, 10 µM (CYP2D6): 0%
- inhibition [21]: 0%
Structure (SMILES): CN1CCN(c2ccc(C(=O)Nc3n[nH]c4c3CN(Cc3cc(F)cc(F)c3)C4(C)C)cc2)CC1
- Activity (KM12 [3]): 8.92%
- viability at 1 µM (KM12 [4]): 23.7%
- Activity (KM12 [8]): 2.45%
- Activity (KM12 [9]): 1.26%
- Activity (KM12 [11]): 72.8%
- Activity (KM12 [13]): 18.23%
- Activity (KM12 [16]): 0.03%
- Activity (KM12 [17]): 8.17%
- Activity (KM12 [22]): 0.06%
